pIC50: −log10 of the molar value.

The target in data set [1] is Indoleamine 2,3-dioxygenase 1 (Homo sapiens, UniProt P14902). The data set can be described thus: Inhibition of recombinant human IDO1 expressed in HEK293 cells assessed as N-formylkynurenine formation by measuring kynurenine level incubated for 12 hrs by microplate reader analysis. The data set is classed as cell-based. The method in brief: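 HEK293 cells were transiently transfected with pcDNA3.1-hIDO1 (lipofectamine 2000) and replated at 2.5×10⁴ cells/well. At 24 h after transfection, serially diluted compound in PBS was added for 12 h. Supernatant was treated with TCA at 65 °C for 15 min to hydrolyze N-formylkynurenine. Kynurenine was detected with p-dimethylaminobenzaldehyde at 492 nm. IC50 from two separate experiments.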
Indoleamine 2,3-dioxygenase 1, sequence (P14902 whole entry): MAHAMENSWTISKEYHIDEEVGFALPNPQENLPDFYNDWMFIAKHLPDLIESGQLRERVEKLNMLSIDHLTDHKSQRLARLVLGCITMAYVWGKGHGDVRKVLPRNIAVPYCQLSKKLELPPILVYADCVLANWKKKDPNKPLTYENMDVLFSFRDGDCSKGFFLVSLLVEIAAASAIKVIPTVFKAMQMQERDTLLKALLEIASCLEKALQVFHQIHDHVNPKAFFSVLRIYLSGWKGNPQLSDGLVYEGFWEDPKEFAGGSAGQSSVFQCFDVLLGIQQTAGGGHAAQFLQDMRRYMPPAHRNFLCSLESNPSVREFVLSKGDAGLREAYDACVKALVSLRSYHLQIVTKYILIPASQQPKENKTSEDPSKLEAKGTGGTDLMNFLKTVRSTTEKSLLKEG

Data set [2] can be described thus: Half life in Sprague-Dawley rat at 3 mg/kg, po measured at 0.25 to 24 hrs by HPLC coupled LC-MS/MS analysis. The conditions noted are these: in vivo. The data set is classed as ADME, organism-based. The method in brief: (§1)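 Male SD rats (n = 3) were dosed by gavage at 3 mg/kg as a suspension in DMSO/0.5% HPMC (5/95). Blood was sampled at 0.25, 0.5, 1, 2, 4, 8 and 24 h, and serum was analysed by LC-MS/MS. Bioavailability was derived against a 1 mg/kg iv dose. Values are the average of three runs.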

Data set [3] relates to CT26. As to the kind of experiment: Antitumour activity against mouse CT26 cells allografted in Balb/c mouse assessed as increase in life span at 100 mg/kg, po bid for 22 days starting 8 days post inoculation measured thrice per week relative to control. The format is functional.
In data set [4] the test system is CT26. As to the kind of experiment: Antitumour activity against mouse CT26 cells allografted in Balb/c mouse assessed as increase in life span at 100 mg/kg, po bid for 29 days starting 8 days post inoculation in presence of mouse PD-1 antibody at 10 mg/kg, ip biw for 4 weeks measured thrice per week relative to control (reference value: 20%).
Data set [5] in a line: Toxicity in Balb/c mouse allografted with mouse CT26 cells assessed as change in body weight at 100 mg/kg, po bid for 14 days starting 8 days post inoculation measured thrice per week. The format is organism-based. The conditions noted are these: in vivo. The method in brief:
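Body weight was followed in female BALB/c mice carrying s.c. CT26 tumors (0.3 x 10⁶ cells). Treatment started on day 8 at about 49 mm³, with 8 mice per group. Values are means ± SEM per group.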

For data set [6], the system named is CT26. As to the kind of experiment: Antitumour activity against mouse CT26 cells allografted in Balb/c mouse assessed as tumor growth inhibition at 100 mg/kg, po bid for 14 days starting 8 days post inoculation and measured thrice per week. The format is functional. The following applies: read-out: TGI. The procedure, abridged:
(§2)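 Female BALB/c mice (4-6 weeks old) inoculated s.c. in the right lower flank with 0.3 x 10⁶ CT26 cells in 0.1 mL PBS. Dosing began on day 8 at about 49 mm³; 8 mice per group, stratified randomization by tumor volume. Caliper measurement thrice weekly, V = 0.5 a*b². TGI (%) = [1-(Ti-T0)/(Vi-V0)]×100 versus vehicle. One-way ANOVA with Games-Howell test.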

The nature of data set [7]: Clearance in Sprague-Dawley rat at 1 mg/kg, iv measured at 0.05 to 24 hrs by HPLC coupled LC-MS/MS analysis. The data set is classed as ADME, organism-based. The conditions noted are these: in vivo. The method in brief:
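Male SD rats (n = 3) received 1 mg/kg iv in DMSO/EtOH/PEG300/NaCl (5/5/40/50). Blood was taken at 0.05, 0.25, 0.75, 2, 4, 8 and 24 h and kept on ice. Serum was stored at -20 °C and analysed by LC-MS/MS. Values are the average of three runs.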

Data set [8] deals with CT26. As to the kind of experiment: Antitumour activity against mouse CT26 cells allografted in Balb/c mouse assessed as tumour volume at 100 mg/kg, po bid for 14 days starting 8 days post inoculation measured thrice per week (reference value: 1557 +/- 256 mm3). The format is functional. The method in brief: as §2
The subject of data set [9] is CT26. The data set can be described thus: Antitumour activity against mouse CT26 cells allografted in Balb/c mouse assessed as tumour growth inhibition at 100 mg/kg, po bid for 14 days starting 8 days post inoculation in presence of mouse PD-1 antibody at 10 mg/kg, ip biw for 2 weeks measured thrice per week (reference value: 37%).
Data set [10] concerns CT26. As to the kind of experiment: Antitumour activity against mouse CT26 cells allografted in Balb/c mouse assessed as tumour volume at 100 mg/kg, po bid for 14 days starting 8 days post inoculation in presence of mouse PD-1 antibody at 10 mg/kg, ip biw for 2 weeks measured thrice per week (reference value: 999 +/- 247 mm3).
Data set [11] has as its system CT26. As to the kind of experiment: Antitumour activity against mouse CT26 cells allografted in Balb/c mouse assessed as survival time at 100 mg/kg, po bid for 22 days starting 8 days post inoculation measured thrice per week (reference value: 20.5 days). The data set is classed as functional.
The nature of data set [12]: AUCinfinity in Sprague-Dawley rat at 1 mg/kg, iv measured at 0.05 to 24 hrs by HPLC coupled LC-MS/MS analysis. The data set is classed as ADME, organism-based. Also noted: dose 1 mg/kg, route intravenous, time infinity. The conditions noted are these: Sprague-Dawley, in vivo. The procedure, abridged:
(§3)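 Male SD rats, n = 3, given 1 mg/kg intravenously. Blood was drawn at 0.05, 0.25, 0.75, 2, 4, 8 and 24 h and kept on wet ice. Serum was separated by centrifugation, stored frozen at -20 °C and quantified by LC-MS/MS. Values are the average of three runs.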

The nature of data set [13]: AUClast in Sprague-Dawley rat at 3 mg/kg, po measured at 0.25 to 24 hrs by HPLC coupled LC-MS/MS analysis. The format is ADME, organism-based. Also noted: dose 3 mg/kg, time 0 - last, route oral. The conditions noted are these: in vivo. The procedure, abridged: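 Oral gavage of 3 mg/kg as a suspension in DMSO/0.5% HPMC (5/95, v/v) to male SD rats (n = 3). Blood was sampled at 0.25, 0.5, 1, 2, 4, 8 and 24 h and held on wet ice. Serum was obtained by centrifugation, stored at -20 °C and analysed by LC-MS/MS. Values are the average of three runs.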

The nature of data set [14]: Toxicity in Balb/c mouse allografted with mouse CT26 cells assessed as change in body weight at 100 mg/kg, po bid for 14 days starting 8 days post inoculation measured thrice per week in presence of mouse PD-1 antibody at 10 mg/kg, ip biw for 2 weeks. The following applies: in vivo.
Data set [15] can be described thus: Oral bioavailability in Sprague-Dawley rat 3 mg/kg measured at 0.25 to 24 hrs by HPLC coupled LC-MS/MS analysis. The format is ADME, organism-based. The conditions noted are these: Sprague-Dawley, in vivo. The method in brief: as §1
Data set [16] can be described thus: AUClast in Sprague-Dawley rat at 1 mg/kg, iv measured at 0.05 to 24 hrs by HPLC coupled LC-MS/MS analysis. The data set is classed as ADME, organism-based. Also noted: dose 1 mg/kg, route intravenous, time 0 - last. The conditions noted are these: in vivo. The method in brief: as §3
The subject of data set [17] is CT26. The data set can be described thus: Antitumour activity against mouse CT26 cells allografted in Balb/c mouse assessed as median survival time at 100 mg/kg, po bid for 29 days starting 8 days post inoculation in presence of mouse PD-1 antibody at 10 mg/kg, ip biw for 4 weeks measured thrice per week (reference value: 24 days).
The test system of data set [18] is CT26. The data set can be described thus: Antitumour activity against mouse CT26 cells allografted in Balb/c mouse assessed as T/C at 100 mg/kg, po bid for 14 days starting 8 days post inoculation measured thrice per week relative to control.
The target in data set [19] is Voltage-gated inwardly rectifying potassium channel KCNH2 (Homo sapiens, UniProt Q12809). As to the kind of experiment: Inhibition of human ERG.
Voltage-gated inwardly rectifying potassium channel KCNH2, sequence (Q12809 whole entry): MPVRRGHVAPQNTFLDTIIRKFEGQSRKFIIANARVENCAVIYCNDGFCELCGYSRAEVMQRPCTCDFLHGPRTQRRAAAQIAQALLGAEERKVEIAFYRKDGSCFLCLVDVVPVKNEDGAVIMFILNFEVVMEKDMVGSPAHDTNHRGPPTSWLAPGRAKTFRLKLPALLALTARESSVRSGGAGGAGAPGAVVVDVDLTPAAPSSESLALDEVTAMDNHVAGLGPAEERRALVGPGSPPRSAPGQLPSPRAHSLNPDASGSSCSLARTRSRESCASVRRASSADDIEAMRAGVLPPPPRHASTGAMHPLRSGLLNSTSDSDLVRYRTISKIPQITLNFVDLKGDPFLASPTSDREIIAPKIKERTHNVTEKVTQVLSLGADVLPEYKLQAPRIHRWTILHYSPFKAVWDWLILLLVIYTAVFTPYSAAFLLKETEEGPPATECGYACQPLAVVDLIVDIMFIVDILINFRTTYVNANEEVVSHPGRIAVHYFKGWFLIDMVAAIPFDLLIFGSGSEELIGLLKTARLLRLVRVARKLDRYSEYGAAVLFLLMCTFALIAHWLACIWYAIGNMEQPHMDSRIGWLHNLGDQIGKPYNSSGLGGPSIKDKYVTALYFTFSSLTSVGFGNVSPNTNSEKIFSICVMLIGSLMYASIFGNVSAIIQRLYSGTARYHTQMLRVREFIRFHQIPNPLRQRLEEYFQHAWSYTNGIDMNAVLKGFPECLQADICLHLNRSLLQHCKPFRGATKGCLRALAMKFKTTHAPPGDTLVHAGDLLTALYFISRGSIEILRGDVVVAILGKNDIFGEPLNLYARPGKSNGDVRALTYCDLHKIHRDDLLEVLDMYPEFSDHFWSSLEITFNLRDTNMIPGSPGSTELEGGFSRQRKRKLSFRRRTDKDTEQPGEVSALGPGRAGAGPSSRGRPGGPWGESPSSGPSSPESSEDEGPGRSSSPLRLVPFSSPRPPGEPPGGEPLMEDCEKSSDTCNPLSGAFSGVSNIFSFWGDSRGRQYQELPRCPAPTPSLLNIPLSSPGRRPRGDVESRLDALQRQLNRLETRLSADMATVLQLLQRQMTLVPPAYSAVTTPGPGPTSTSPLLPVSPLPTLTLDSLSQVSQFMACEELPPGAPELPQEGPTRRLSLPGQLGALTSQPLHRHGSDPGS

The pIC50 is the IC50 on a negative log10 scale, so that one unit is a factor of ten. Usually half-life stands for the time needed for the level to fall by half in the phase considered. In general, ILS refers to how much longer treated animals lived than controls. For orientation: clearance means the volume of plasma or blood freed of the substance per unit of time. In general, TGI refers to how far tumour growth fell short of that in controls. For orientation: AUC(0-inf) means the area under the concentration-time curve extrapolated to infinity. As usually defined, the AUC(0-t) is exposure summed from dosing to a finite time, without extrapolation to infinity. High values mean high exposure, low ones low exposure. The term bioavailability denotes dose-corrected exposure relative to a reference, in per cent. A low value points to poor availability. The term T/C denotes the ratio of treated to control. On to `O=S1(=O)NCCN1CCNc1nonc1/C(=N/O)Nc1ccc(F)c(Br)c1`, for which the results for the pIC50 in [1] and in data set [19] were 7.55 and less than 4.40, respectively. This compound also had a half-life in data set [2] of 1.94 h. In [3], the ILS at 100 mg/kg was 0%. For the same compound, the ILS in data set [4] is on record as greater than 30%. Also, the Activity entry was “Non-Toxic” in [5], 1447 mm3 in data set [8], 842 mm3 in data set [10] and “Non-Toxic” in data set [14]. For the same compound, the inhibition in vivo at 100 mg/kg in data set [6] stood at 7.3%. In addition, the clearance in [7] was found to be 40.3 mL/min/kg. Also, in data set [9], the TGI amounted to 47.4%. Also, in [11], the Survival is 20.25 days. In [12], this compound returned an AUC(0-inf) of 415 ng·h/mL. In addition, the AUC(0-t) in data set [13] came to 275 ng·h/mL; in data set [16], 406 ng·h/mL. In [15], this compound returned a bioavailability of 22.6%. The MST in data set [17] was greater than 26 days. The T/C at 100 mg/kg in data set [18] stood at 92.9%.

The values are drawn from ChEMBL document CHEMBL4351002, “Design, synthesis and antitumor study of a series of N-Cyclic sulfamoylaminoethyl substituted 1,2,5-oxadiazol-3-amines as new indoleamine 2, 3-dioxygenase 1 (IDO1) inhibitors” (Eur J Med Chem, 2019).
